Measurements reported in ChEMBL document CHEMBL1152541, “Staurosporine tethered peptide ligands that target cAMP-dependent protein kinase (PKA): optimization and selectivity profiling” (Bioorg Med Chem, 2009).
Blank lines part the entries; values can stand above or below the compound they belong to. *1 amine or outer side, *2 acyl side, *3 side chain or, on linkers, in order; H or OH if unused. Where a SMILES comes first, the peptide text is derived from it. Bridges are numbered along the chain shown (N, C = ends). [ ]: non-standard residue; d: D form. The star is where a group is joined. Staurosporine = CO[C@@H]1[C@H](N(C)*)C[C@H]2O[C@]1(C)n1c3ccccc3c3c4c(c5c6ccccc6n2c5c31)C(=O)NC4; Suc = O=C(CCC(=O)[*:2])[*:1]; Dap = NC[C@H](N)C(=O)O; βAla = NCCC(=O)O

Experiments:
[1] = target: Ephrin type-A receptor 2 (Homo sapiens) (UniProt P29317); assay: Binding affinity to human EPHA2 at 500 nM by cell-based competition binding assay relative to control in presence of DTT
How it was run: (§1)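 Commercial (Ambit) competitive kinase-binding panel of 90 kinases measured the binding profile. Run under reducing conditions of 7.5 mM DTT. Binding is expressed relative to control.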

[2] = target: Mitogen-activated protein kinase 3 (Homo sapiens) (UniProt P27361); assay: Binding affinity to human ERK1 at 500 nM by cell-based competition binding assay relative to control in presence of DTT; how it was run: as §1
Chain of Mitogen-activated protein kinase 3 (Homo sapiens) (P27361 whole entry): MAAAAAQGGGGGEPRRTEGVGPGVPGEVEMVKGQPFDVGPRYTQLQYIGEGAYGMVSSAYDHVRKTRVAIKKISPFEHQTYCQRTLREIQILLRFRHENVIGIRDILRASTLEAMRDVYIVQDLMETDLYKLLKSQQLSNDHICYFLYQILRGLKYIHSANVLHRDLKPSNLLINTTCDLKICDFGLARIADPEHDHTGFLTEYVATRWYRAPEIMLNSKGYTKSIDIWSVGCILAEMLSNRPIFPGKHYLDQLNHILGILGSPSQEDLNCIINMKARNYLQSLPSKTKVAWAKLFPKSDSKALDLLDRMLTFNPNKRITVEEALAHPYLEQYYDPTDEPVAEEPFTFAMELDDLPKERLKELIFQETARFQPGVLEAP

[3] = target: Serine/threonine-protein kinase pim-3 (Homo sapiens) (UniProt Q86V86); assay: Binding affinity to human PIM3 at 500 nM by cell-based competition binding assay relative to control in presence of DTT
[4] = target: Proto-oncogene tyrosine-protein kinase receptor Ret (Homo sapiens) (UniProt P07949); assay: Binding affinity to human RET at 500 nM by cell-based competition binding assay relative to control in presence of DTT
[5] = target: Serine/threonine-protein kinase B-raf (Homo sapiens) (UniProt P15056); assay: Binding affinity to human BRAF at 500 nM by cell-based competition binding assay relative to control in presence of DTT
Chain of Serine/threonine-protein kinase B-raf (Homo sapiens) (P15056 whole entry): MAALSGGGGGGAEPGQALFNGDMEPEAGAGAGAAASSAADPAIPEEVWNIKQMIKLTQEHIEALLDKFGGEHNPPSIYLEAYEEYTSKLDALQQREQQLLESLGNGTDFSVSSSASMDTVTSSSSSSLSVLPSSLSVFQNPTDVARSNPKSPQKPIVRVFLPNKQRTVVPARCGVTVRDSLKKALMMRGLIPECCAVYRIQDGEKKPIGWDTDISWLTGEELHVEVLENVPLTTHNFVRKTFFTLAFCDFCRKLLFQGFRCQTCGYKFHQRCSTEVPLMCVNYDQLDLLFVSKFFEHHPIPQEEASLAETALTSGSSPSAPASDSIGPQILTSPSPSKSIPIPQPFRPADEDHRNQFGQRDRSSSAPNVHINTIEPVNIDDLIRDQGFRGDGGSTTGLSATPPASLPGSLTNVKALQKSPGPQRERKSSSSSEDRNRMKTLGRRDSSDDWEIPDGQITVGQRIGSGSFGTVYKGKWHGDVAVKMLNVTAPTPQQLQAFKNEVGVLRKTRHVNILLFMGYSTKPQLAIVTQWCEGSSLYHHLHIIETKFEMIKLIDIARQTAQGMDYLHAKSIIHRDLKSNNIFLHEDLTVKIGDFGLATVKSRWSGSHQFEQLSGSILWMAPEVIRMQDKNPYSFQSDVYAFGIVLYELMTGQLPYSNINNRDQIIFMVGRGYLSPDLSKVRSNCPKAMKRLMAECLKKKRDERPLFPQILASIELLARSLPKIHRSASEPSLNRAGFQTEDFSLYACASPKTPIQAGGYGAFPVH
How it was run: (§2)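 Kinase binding profiling ran on a commercial (Ambit) competitive binding screen against a panel of 90 kinases. The screen used reducing conditions with 7.5 mM DTT. To withstand the DTT, the bivalent ligand was tested as its amide isostere, with the disulfide replaced. A staurosporine derivative carrying a 3 β-alanine linker was run as the reference compound.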

[6] = target: Insulin receptor (Homo sapiens) (UniProt P06213); assay: Binding affinity to human INSR at 500 nM by cell-based competition binding assay relative to control in presence of DTT
How it was run: (§3)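 Competition binding screen (Ambit) across a panel of 90 kinases, scoring test ligand displacement of each kinase's binding relative to control. The screen ran under reducing conditions with 7.5 mM DTT.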

[7] = target: T1, Serine/threonine-protein kinase DCLK1 (Homo sapiens) (UniProt O15075); assay: Binding affinity to human DCAMKL1 at 200 nM by cell-based competition binding assay relative to control in presence of DTT; how it was run: as §1
T1 sequence (whole entry): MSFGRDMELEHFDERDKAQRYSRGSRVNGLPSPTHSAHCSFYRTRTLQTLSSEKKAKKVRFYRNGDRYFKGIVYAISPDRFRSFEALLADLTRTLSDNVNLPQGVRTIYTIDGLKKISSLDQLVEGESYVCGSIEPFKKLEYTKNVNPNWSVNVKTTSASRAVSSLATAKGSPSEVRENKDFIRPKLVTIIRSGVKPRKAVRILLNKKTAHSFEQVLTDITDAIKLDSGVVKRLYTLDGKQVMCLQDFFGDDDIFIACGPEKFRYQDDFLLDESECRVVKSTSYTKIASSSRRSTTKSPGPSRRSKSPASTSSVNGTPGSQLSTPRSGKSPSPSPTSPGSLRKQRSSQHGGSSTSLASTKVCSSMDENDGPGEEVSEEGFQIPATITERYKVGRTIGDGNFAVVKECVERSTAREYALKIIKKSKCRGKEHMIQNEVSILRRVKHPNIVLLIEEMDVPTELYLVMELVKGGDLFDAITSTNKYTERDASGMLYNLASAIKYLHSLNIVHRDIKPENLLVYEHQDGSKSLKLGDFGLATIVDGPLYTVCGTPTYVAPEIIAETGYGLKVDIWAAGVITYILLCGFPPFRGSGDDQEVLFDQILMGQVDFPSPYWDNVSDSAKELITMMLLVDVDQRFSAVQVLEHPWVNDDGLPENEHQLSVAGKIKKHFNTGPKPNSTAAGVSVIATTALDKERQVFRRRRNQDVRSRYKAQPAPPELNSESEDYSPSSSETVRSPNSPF

[8] = target: Insulin-like growth factor 1 receptor (Homo sapiens) (UniProt P08069); assay: Binding affinity to human IGF1R at 200 nM by cell-based competition binding assay relative to control in presence of DTT; how it was run: as §3
Chain of Insulin-like growth factor 1 receptor (Homo sapiens) (P08069 31-736 limits assumed): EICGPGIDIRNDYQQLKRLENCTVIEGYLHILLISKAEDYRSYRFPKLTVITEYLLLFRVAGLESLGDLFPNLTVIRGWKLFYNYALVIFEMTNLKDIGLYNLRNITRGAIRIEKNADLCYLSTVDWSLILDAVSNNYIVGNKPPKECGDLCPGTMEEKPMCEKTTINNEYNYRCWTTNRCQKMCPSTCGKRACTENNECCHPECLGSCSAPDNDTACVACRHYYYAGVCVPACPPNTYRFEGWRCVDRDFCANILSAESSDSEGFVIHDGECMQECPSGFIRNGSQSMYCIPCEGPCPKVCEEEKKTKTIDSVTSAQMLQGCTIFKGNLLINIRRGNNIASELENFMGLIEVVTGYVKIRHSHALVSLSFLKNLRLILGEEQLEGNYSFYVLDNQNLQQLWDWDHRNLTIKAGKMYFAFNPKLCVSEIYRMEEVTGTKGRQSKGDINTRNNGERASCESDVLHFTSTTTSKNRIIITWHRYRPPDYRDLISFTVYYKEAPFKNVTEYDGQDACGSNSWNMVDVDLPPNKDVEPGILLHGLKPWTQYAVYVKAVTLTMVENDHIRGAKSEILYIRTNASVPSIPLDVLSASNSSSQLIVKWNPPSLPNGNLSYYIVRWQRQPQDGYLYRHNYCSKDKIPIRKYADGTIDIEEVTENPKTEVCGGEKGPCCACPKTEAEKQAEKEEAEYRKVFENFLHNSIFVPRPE
Chain of Insulin-like growth factor 1 receptor (Homo sapiens) (P08069 741-1367 limits assumed): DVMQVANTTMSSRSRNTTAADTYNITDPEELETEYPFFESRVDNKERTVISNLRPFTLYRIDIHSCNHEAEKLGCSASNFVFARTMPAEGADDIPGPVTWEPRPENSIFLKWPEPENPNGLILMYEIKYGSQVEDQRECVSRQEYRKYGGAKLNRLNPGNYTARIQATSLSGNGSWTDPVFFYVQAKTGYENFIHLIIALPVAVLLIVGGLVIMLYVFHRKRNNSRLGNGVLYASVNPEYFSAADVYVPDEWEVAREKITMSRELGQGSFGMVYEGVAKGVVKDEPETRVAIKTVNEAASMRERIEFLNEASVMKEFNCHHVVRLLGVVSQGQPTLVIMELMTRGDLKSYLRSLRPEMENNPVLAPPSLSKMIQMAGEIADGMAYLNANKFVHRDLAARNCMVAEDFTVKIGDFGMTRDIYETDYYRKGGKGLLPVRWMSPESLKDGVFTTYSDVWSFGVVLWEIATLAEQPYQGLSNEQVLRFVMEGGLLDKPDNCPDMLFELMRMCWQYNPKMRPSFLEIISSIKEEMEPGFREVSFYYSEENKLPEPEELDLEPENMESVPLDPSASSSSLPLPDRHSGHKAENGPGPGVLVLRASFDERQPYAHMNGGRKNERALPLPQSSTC

[9] = target: Mitogen-activated protein kinase kinase kinase 9 (Homo sapiens) (UniProt P80192); assay: Binding affinity to human MLK1 at 200 nM by cell-based competition binding assay relative to control in presence of DTT
Chain of Mitogen-activated protein kinase kinase kinase 9 (Homo sapiens) (P80192 whole entry, looked up): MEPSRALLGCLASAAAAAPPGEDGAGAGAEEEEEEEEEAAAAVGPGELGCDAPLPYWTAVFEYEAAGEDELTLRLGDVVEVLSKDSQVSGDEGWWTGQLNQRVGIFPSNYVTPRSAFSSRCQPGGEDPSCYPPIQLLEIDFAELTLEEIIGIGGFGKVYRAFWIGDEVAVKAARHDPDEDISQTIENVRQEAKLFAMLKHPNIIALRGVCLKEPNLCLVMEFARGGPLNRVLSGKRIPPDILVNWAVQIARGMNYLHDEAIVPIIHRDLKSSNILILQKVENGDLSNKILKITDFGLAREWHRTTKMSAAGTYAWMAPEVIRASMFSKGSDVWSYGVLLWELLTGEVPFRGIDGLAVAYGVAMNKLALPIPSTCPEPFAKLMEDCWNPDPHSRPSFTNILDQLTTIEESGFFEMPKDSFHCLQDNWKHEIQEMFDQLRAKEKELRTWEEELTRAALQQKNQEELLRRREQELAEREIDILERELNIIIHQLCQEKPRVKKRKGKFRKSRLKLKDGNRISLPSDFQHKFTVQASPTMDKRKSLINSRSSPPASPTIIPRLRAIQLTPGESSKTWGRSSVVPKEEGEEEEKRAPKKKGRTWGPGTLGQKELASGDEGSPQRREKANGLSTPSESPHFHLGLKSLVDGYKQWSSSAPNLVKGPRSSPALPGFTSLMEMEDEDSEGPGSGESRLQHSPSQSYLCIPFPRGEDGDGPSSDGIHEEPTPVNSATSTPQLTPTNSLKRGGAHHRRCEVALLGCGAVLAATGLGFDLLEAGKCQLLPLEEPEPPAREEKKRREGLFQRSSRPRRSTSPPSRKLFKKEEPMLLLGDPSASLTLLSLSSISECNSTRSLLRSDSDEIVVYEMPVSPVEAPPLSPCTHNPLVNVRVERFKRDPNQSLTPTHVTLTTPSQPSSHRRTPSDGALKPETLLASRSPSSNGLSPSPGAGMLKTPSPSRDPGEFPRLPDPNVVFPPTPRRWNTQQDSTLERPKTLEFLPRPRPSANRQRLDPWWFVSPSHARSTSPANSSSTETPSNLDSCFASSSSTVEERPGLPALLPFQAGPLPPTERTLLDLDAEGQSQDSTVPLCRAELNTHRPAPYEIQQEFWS

[10] = target: Cyclin-dependent kinase 16 (Homo sapiens) (UniProt Q00536); assay: Binding affinity to human PCTK1 at 200 nM by cell-based competition binding assay relative to control in presence of DTT
[11] = target: RAC-beta serine/threonine-protein kinase (Homo sapiens) (UniProt P31751); assay: Binding affinity to human AKT2 at 200 nM by cell-based competition binding assay relative to control in presence of DTT; how it was run: as §2
Chain of RAC-beta serine/threonine-protein kinase (Homo sapiens) (P31751 whole entry): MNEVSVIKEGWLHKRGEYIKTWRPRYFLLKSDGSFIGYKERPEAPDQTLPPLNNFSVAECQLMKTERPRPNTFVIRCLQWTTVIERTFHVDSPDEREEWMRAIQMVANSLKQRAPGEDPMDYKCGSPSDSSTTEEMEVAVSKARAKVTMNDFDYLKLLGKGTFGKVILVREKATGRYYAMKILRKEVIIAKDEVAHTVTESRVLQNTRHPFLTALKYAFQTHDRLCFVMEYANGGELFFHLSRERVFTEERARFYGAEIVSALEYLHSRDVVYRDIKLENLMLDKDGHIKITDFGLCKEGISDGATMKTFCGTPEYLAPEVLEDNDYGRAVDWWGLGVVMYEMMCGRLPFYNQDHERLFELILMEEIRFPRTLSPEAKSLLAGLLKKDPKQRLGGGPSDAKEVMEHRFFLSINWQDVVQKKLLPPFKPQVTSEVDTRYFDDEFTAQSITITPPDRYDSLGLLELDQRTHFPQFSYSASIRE

[12] = target: Serine/threonine-protein kinase B-raf (Homo sapiens) (UniProt P15056); assay: Binding affinity to human BRAF at 200 nM by cell-based competition binding assay relative to control in presence of DTT; how it was run: as §2
[13] = target: Serine/threonine-protein kinase PLK3 (Homo sapiens) (UniProt Q9H4B4); assay: Binding affinity to human PLK3 at 200 nM by cell-based competition binding assay relative to control in presence of DTT
Chain of Serine/threonine-protein kinase PLK3 (Homo sapiens) (Q9H4B4 whole entry, looked up): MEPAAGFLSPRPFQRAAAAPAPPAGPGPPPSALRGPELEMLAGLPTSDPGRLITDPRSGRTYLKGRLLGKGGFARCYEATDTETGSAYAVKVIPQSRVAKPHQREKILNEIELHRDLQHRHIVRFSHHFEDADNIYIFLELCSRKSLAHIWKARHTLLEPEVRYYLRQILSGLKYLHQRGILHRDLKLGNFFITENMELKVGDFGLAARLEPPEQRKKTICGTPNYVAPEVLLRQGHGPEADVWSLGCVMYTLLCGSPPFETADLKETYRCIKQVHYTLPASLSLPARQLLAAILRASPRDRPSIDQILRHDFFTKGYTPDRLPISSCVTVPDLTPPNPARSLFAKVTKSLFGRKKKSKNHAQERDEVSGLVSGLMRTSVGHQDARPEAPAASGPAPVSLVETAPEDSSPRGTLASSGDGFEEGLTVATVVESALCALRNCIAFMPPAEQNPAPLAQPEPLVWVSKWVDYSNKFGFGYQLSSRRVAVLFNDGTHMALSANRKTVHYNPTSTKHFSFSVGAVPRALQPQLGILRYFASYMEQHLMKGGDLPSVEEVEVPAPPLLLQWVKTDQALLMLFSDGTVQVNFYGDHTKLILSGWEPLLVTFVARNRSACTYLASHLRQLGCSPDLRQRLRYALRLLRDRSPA

[14] = target: Cyclin-dependent kinase 3 (Homo sapiens) (UniProt Q00526); assay: Binding affinity to human CDK3 at 50 nM by cell-based competition binding assay relative to control in presence of DTT; how it was run: as §2
[15] = target: T1, Serine/threonine-protein kinase DCLK1 (Homo sapiens); assay: Binding affinity to human DCAMKL1 at 50 nM by cell-based competition binding assay relative to control in presence of DTT; how it was run: as §1
[16] = target: Mitogen-activated protein kinase kinase kinase 9 (Homo sapiens) (UniProt P80192); assay: Binding affinity to human MLK1 at 50 nM by cell-based competition binding assay relative to control in presence of DTT
[17] = target: T2, Tyrosine-protein kinase ZAP-70 (Homo sapiens) (UniProt P43403); assay: Binding affinity to human ZAP70 at 50 nM by cell-based competition binding assay relative to control in presence of DTT
T2 sequence (whole entry): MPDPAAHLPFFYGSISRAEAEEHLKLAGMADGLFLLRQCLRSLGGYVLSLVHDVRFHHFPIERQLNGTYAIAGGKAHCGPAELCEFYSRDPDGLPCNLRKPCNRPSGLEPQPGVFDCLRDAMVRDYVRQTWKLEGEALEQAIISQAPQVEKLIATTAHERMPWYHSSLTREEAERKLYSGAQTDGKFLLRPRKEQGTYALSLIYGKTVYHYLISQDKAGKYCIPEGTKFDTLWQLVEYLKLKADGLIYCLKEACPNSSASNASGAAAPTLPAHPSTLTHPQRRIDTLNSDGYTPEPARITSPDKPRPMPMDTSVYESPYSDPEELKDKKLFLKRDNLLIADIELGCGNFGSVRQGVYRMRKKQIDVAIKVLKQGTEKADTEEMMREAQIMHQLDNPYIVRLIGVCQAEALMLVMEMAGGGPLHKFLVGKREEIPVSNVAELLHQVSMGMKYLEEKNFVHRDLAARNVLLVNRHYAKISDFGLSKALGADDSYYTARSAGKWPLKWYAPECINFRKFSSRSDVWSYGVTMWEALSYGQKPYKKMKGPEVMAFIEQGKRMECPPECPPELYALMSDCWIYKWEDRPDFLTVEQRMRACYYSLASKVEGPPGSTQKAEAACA

Activity [1]: 80%
Activity [2]: 100%
Activity [3]: 10%
Activity [4]: 5.6%
Activity [5]: 100%
Activity [6]: 55%
Structure (SMILES): CO[C@@H]1[C@H](N(C)C(=O)CCC(=O)NCCC(=O)NCCC(=O)NCCC(N)=O)C[C@H]2O[C@]1(C)n1c3ccccc3c3c4c(c5c6ccccc6n2c5c31)C(=O)NC4

Activity [7]: 100%
Activity [8]: 100%
Activity [9]: 0.65%
Activity [10]: 94%
Activity [11]: 100%
Activity [12]: 100%
Activity [13]: 100%
Structure (SMILES): CO[C@@H]1[C@H](N(C)C(=O)CCC(=O)NCCC(=O)NCCC(=O)NCCC(=O)NCCC(=O)NCCC(=O)NCCC(=O)NCCC(=O)N[C@H]2CSSC[C@@H](C(=O)NCC(N)=O)NC(=O)CNC(=O)[C@H](Cc3ccccc3)NC(=O)[C@H](C(C)C)NC(=O)[C@H](CCCNC(=N)N)NC(=O)[C@H](Cc3ccccc3)NC(=O)[C@H](C(C)C)NC2=O)C[C@H]2O[C@]1(C)n1c3ccccc3c3c4c(c5c6ccccc6n2c5c31)C(=O)NC4 ({Staurosporine-Suc-βAla-βAla-βAla-βAla-βAla-βAla-βAla}-CVFRVFGCG-NH2; disulfide 1-8)

Activity [14]: 100%
Activity [15]: 95%
Activity [16]: 5.5%
Activity [17]: 57%
Structure (SMILES): CO[C@@H]1[C@H](N(C)C(=O)CCC(=O)NCCC(=O)NCCC(=O)NCCC(=O)NCCC(=O)NCCC(=O)NCCC(=O)NCCC(=O)N[C@H]2CNC(=O)C[C@@H](C(N)=O)NC(=O)CNC(=O)[C@H](Cc3ccccc3)NC(=O)[C@H](C(C)C)NC(=O)[C@H](CCCNC(=N)N)NC(=O)[C@H](Cc3ccccc3)NC(=O)[C@H](C(C)C)NC2=O)C[C@H]2O[C@]1(C)n1c3ccccc3c3c4c(c5c6ccccc6n2c5c31)C(=O)NC4 ({Staurosporine-Suc-βAla-βAla-βAla-βAla-βAla-βAla-βAla}-[Dap]VFRVFGD-NH2; lactam 1-8)
